Reference: ChEMBL document CHEMBL2040794, “Synthesis and structure-activity analysis of new phosphonium salts with potent activity against African trypanosomes” (J Med Chem, 2012)

How the values were obtained:
[1] = Cytotoxicity against human HEK cells after 3 days by alamar blue assay; type: cell-based, HEK293; conditions: Homo sapiens, HEK293, 72 h
Method in brief: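 Human embryonic kidney cells tested by resazurin (Alamar blue) assay: 48 h with compound, then 24 h more after dye addition, single reading; EC₅₀ derived.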

[2] = system: Trypanosoma brucei brucei; test: Antitrypanosomal activity against diminazene-, pentamidine-, and melaminophenyl arsenical-resistant HAPT1-deficient Trypanosoma brucei brucei B48 after 3 days by alamar blue assay; type: functional, organism-based; conditions: Trypanosoma brucei, B48, 72 h
Method in brief: (§1)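 Bloodstream-form T. b. brucei (wild-type s427; TbAT1-KO, made from s427 by TbAT1 deletion; B48, selected from TbAT1-KO in vitro on pentamidine, lacking functional HAPT1). Cells were exposed to compound for 48 h, then resazurin (Alamar blue) was added for a further 24 h. A single fluorescence reading gave EC50.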

[3] = system: Trypanosoma brucei brucei; test: Resistance factor, ratio of EC50 for diminazene aceturate-resistant TbAT1 gene-deficient Trypanosoma brucei brucei AT1-KO to EC50 for wild type Trypanosoma brucei brucei Lister 427; type: functional
Method in brief: (§2)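 Resistance factor is the EC50 in the resistant line (TbAT1-KO or B48) divided by the EC50 in wild-type s427. […] Resistant and wild-type EC50s were compared by Student t-test.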

[4] = Selectivity index, ratio of EC50 for human HEK cells to EC50 for wild type Trypanosoma brucei brucei Lister 427; type: toxicity, cell-based, HEK293; conditions: HEK cells, read-out: Ratio EC50
Method in brief: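 Ratio of EC₅₀ in HEK cells to EC₅₀ in wild-type T. b. brucei s427, both from resazurin assays.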

[5] = system: Trypanosoma brucei brucei; test: Antitrypanosomal activity against diminazene aceturate-resistant TbAT1 gene-deficient Trypanosoma brucei brucei AT1-KO after 3 days by alamar blue assay; type: functional, organism-based; conditions: Trypanosoma brucei, AT1-KO, 72 h; method in brief: as §1
[6] = system: Trypanosoma brucei brucei; test: Resistance factor, ratio of EC50 for diminazene-, pentamidine-, and melaminophenyl arsenical-resistant HAPT1-deficient Trypanosoma brucei brucei B48 to EC50 for wild type Trypanosoma brucei brucei Lister 427; type: functional; method in brief: as §2
[7] = system: Trypanosoma brucei brucei; test: Antitrypanosomal activity against wild type Trypanosoma brucei brucei Lister 427 after 3 days by alamar blue assay; type: functional, organism-based; conditions: Trypanosoma brucei, Lister 427, 72 h; method in brief: as §1
[8] = system: Trypanosoma brucei rhodesiense; test: Antitrypanosomal activity against Trypanosoma brucei rhodesiense STIB900 infected in rat L6 cells after 72 hrs by alamar blue assay; type: functional, organism-based; conditions: Trypanosoma brucei, STIB900, 72 h
L6 = test: Cytotoxicity against rat L6 cells after 72 hrs by alamar blue assay; type: cell-based; conditions: Rattus norvegicus, L6, 72 h

Compound | EC50 [1] [µM] | EC50 [2] [µM] | Ratio EC50 [3] | selectivity ratio [4] | EC50 [5] [µM] | Ratio EC50 [6] | EC50 [7] [µM] | EC50 [8] [µM] | EC50 (L6) [µM]
FC(F)(F)c1ccc([P+](Cc2ccc(Oc3ccc(C[P+](c4ccc(C(F)(F)F)cc4)(c4ccc(C(F)(F)F)cc4)c4ccc(C(F)(F)F)cc4)cc3)cc2)(c2ccc(C(F)(F)F)cc2)c2ccc(C(F)(F)F)cc2)cc1.[Br-].[Br-] | 174 | 0.28 | 1.3 | 723 | 0.32 | 1.2 | 0.24 | 5.26 | 9.93
CC[P+](CC)(CC)Cc1ccc(C(=O)c2ccc(C[P+](CC)(CC)CC)cc2)cc1 | > 300 | > 100 | – | – | > 100 | – | > 100 | 77.8 | > 149
O=C(c1ccc(C[P+](c2ccc(C(F)(F)F)cc2)(c2ccc(C(F)(F)F)cc2)c2ccc(C(F)(F)F)cc2)cc1)c1ccc(C[P+](c2ccc(C(F)(F)F)cc2)(c2ccc(C(F)(F)F)cc2)c2ccc(C(F)(F)F)cc2)cc1.[Br-].[Br-] | > 300 | 2.73 | 1.7 | > 60 | 8.51 | 0.5 | 5.05 | 16.4 | 25
C[P+](C)(Cc1ccc(Oc2ccc(C[P+](C)(C)c3ccccc3)cc2)cc1)c1ccccc1.[Br-].[Br-] | > 300 | 6.15 | 0.9 | > 40 | 6.52 | 0.9 | 7.22 | 3.83 | 84.5
O=S(=O)([O-])c1cccc([P+](Cc2ccc(Cc3ccc(C[P+](c4ccccc4)(c4ccccc4)c4cccc(S(=O)(=O)[O-])c4)cc3)cc2)(c2ccccc2)c2ccccc2)c1 | > 300 | > 100 | – | – | > 100 | – | > 100 | > 92 | > 92
FC(F)(F)c1ccc([P+](Cc2ccc(Cc3ccc(C[P+](c4ccc(C(F)(F)F)cc4)(c4ccc(C(F)(F)F)cc4)c4ccc(C(F)(F)F)cc4)cc3)cc2)(c2ccc(C(F)(F)F)cc2)c2ccc(C(F)(F)F)cc2)cc1.[Br-].[Br-] | 77.1 | 0.28 | 1.6 | 338 | 0.37 | 1.2 | 0.23 | 1.72 | 7.52
N=C(N)c1ccc(/N=N/Nc2ccc(C(=N)N)cc2)cc1 [DIMINAZENE] | – | 2.62 | 4.6 | – | – | 5.1 | 0.517 | – | –
CC(=O)N(c1ccc(C[P+](CC(C)C)(CC(C)C)CC(C)C)cc1)c1ccc(C[P+](CC(C)C)(CC(C)C)CC(C)C)cc1 | – | – | – | – | – | – | – | 11.4 | > 112
CC(C)[P+](Cc1ccc(C(=O)c2ccc(C[P+](C(C)C)(C(C)C)C(C)C)cc2)cc1)(C(C)C)C(C)C.[Br-].[Br-] | – | 38.8 | 1.6 | – | 33.4 | 1.9 | 20.6 | 9.6 | > 130
CC(C)C[P+](Cc1ccc(C(=O)c2ccc(C[P+](CC(C)C)(CC(C)C)CC(C)C)cc2)cc1)(CC(C)C)CC(C)C.[Br-].[Br-] | > 300 | 6.3 | 3.2 | > 110 | 8.34 | 2.4 | 2.62 | 1.46 | > 116
CC(C)C[P+](Cc1ccc(C(=O)c2ccccc2)cc1)(CC(C)C)CC(C)C.[Br-] | > 300 | 6.28 | 1 | > 50 | 6.1 | 1.1 | 5.9 | 4.48 | > 209
CC[P+](CC)(CC)Cc1ccc(Cc2ccc(C[P+](CC)(CC)CC)cc2)cc1.[Br-].[Br-] | > 300 | 19.3 | 0.9 | > 14 | 18.5 | 0.9 | 21.5 | 18.7 | 48.3
O=S(=O)([O-])c1cccc([P+](Cc2ccc(Oc3ccc(C[P+](c4ccccc4)(c4ccccc4)c4cccc(S(=O)(=O)[O-])c4)cc3)cc2)(c2ccccc2)c2ccccc2)c1 | > 300 | > 100 | – | – | > 100 | – | > 100 | > 92 | 90.5
Fc1c(F)c(F)c([P+](Cc2ccc(Oc3ccc(C[P+](c4ccccc4)(c4ccccc4)c4c(F)c(F)c(F)c(F)c4F)cc3)cc2)(c2ccccc2)c2ccccc2)c(F)c1F.[Br-].[Br-] | > 300 | 6.68 | 0.4 | > 10 | 9.9 | 0.3 | 23.2 | 12.8 | 5.35
C[P+](C)(Cc1ccc(Cc2ccc(C[P+](C)(C)c3ccccc3)cc2)cc1)c1ccccc1.[Br-].[Br-] | > 300 | 3.84 | 0.8 | > 55 | 4.6 | 0.7 | 5.45 | 2.59 | > 142
CC[P+](CC)(CC)Cc1ccc(C(=O)c2ccccc2)cc1 | > 300 | > 100 | – | – | > 100 | – | > 100 | > 254 | > 254
COc1cc([C@@H]2c3cc4c(cc3[C@H](O)[C@H]3COC(=O)[C@H]23)OCO4)cc(OC)c1OC [PODOFILOX] | – | – | – | – | – | – | – | – | 0.012
C[P+](C)(Cc1ccc(C(=O)c2ccc(C[P+](C)(C)c3ccccc3)cc2)cc1)c1ccccc1.[Br-].[Br-] | – | 24.6 | 1.5 | – | 28.8 | 1.3 | 19.2 | 8.8 | > 139
Fc1c(F)c(F)c([P+](Cc2ccc(Cc3ccc(C[P+](c4ccccc4)(c4ccccc4)c4c(F)c(F)c(F)c(F)c4F)cc3)cc2)(c2ccccc2)c2ccccc2)c(F)c1F.[Br-].[Br-] | > 300 | 2.74 | 1.4 | > 110 | 3.79 | 1 | 2.68 | 16 | –
Nc1nc(N)nc(Nc2ccc([As]3SCC(CO)S3)cc2)n1 (stereo unspecified) [MELARSOPROL] | – | – | – | – | – | – | – | 0.0075 | –
CC(C)C[P+](Cc1ccc(S(=O)(=O)c2ccc(C[P+](CC(C)C)(CC(C)C)CC(C)C)cc2)cc1)(CC(C)C)CC(C)C.[Br-].[Br-] | – | 13.3 | 0.8 | – | 13.6 | 0.8 | 16.7 | 6.31 | > 111
O=C(c1ccc(C[P+](c2ccco2)(c2ccco2)c2ccco2)cc1)c1ccc(C[P+](c2ccco2)(c2ccco2)c2ccco2)cc1.[Br-].[Br-] | – | 21.7 | 0.9 | – | 33.8 | 0.6 | 36.9 | 13.8 | 86
CCC[P+](CCC)(CCC)Cc1ccc(C(=O)c2ccc(C[P+](CCC)(CCC)CCC)cc2)cc1.[Br-].[Br-] | – | 31.3 | 1.4 | – | 27.2 | 1.6 | 19.7 | 8.5 | > 130
